From ChEMBL document CHEMBL4052596, “Dioncophyllines C2, D2, and F and Related Naphthylisoquinoline Alkaloids from the Congolese Liana Ancistrocladus ileboensis with Potent Activities against Plasmodium falciparum and against Multiple Myeloma and Leukemia Cell Lines” (J Nat Prod, 2017)

Tests used:
[1] = system: Leishmania donovani; assay: Antiprotozoal activity against amastigote form of Leishmania donovani MHOM/ET/67/L82 after 72 hrs by Alamar Blue assay; type: functional; settings: MHOM/ET/67/L82, 72 h
How it was run: (§1)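 In vitro tests against P. falciparum NF54, T. cruzi, T. b. rhodesiense and L. donovani, with cytotoxicity on rat skeletal myoblast L6 host cells.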

[2] = Induction of apoptosis in human INA-6 cells after 3 days by V-FITC/ propidium iodide staining-based flow cytometric analysis; type: functional, cell-based
How it was run: (§2)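 INA-6 multiple myeloma cells, or mononuclear cells from the peripheral blood of healthy donors, exposed to a range of concentrations for 3 d, with melphalan as reference. Cells stained 10 min with annexin V-FITC and PI in HEPES binding buffer pH 7.4 (140 mM NaCl, 2.5 mM CaCl2), then analysed by flow cytometry. The annexin/PI double-negative fraction counted as viable, and EC50 derived from dose-response curves.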

[3] = Selectivity index, ratio of IC50 for rat L6 cells to IC50 for erythrocytic stage of Plasmodium falciparum NF54; type: toxicity; settings: read-out: Ratio IC50
How it was run: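 Ratio of the L6 cell IC50 to the P. falciparum IC50. Each IC50 is the mean of two independent assays.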

[4] = system: L6; assay: Cytotoxicity against rat L6 cells after 72 hrs by Alamar Blue assay; type: cell-based; settings: L6, 72 h; how it was run: as §1
[5] = system: Plasmodium falciparum; assay: Antiprotozoal activity against erythrocytic stage of Plasmodium falciparum NF54 after 48 hrs by [3H]- hypoxanthine incorporation assay; type: functional; how it was run: as §1
[6] = system: Trypanosoma brucei rhodesiense; assay: Antiprotozoal activity against patient derived Trypanosoma brucei rhodesiense STIB 900 bloodstream form after 72 hrs by Alamar Blue assay; type: functional; settings: STIB 900, 72 h; how it was run: as §1
[7] = system: Trypanosoma cruzi; assay: Antiprotozoal activity against trypomastigote stage of Trypanosoma cruzi Tulahuen C2C4 infected in rat L6 cells using preincubated for 96 hrs by CPRG/Nonidet-based inverted microscopy; type: functional, cell-based; how it was run: as §1
[8] = system: ADR5000 cell line; assay: Growth inhibition of human multi-drug resistant CEM/ADR5000 cells by resazurin assay; type: functional, cell-based
How it was run: (§3)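 CCRF-CEM cells and the P-glycoprotein-overexpressing multidrug-resistant subline CEM/ADR5000 treated over a range of concentrations, with doxorubicin as positive control and DMSO (under 1.0%) as negative control. Resazurin fluorescence read at ex 544/em 590 nm against untreated cells. IC50 taken from a calibration curve by linear regression. Mean ± SD of three independent experiments, six parallel measurements each.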

[9] = Resistance index, ratio of IC50 for human CEM/ADR5000 cells to IC50 for human CCRF-CEM cells; type: functional
How it was run: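 Degree of resistance is the IC50 for CEM/ADR5000 divided by the IC50 for CCRF-CEM. Both come from resazurin viability dose-response curves over three independent experiments.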

[10] = system: PBMC; assay: Induction of apoptosis in human PBMC after 3 days by V-FITC/ propidium iodide staining-based flow cytometric analysis; type: cell-based; settings: 72 h; how it was run: as §2
[11] = system: CCRF-CEM; assay: Growth inhibition of human CCRF-CEM cells at 10 uM by resazurin assay relative to control; type: functional; settings: read-out: GI
How it was run: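 Drug-sensitive CCRF-CEM leukemia cells treated at a single concentration of 10 μM, with doxorubicin as reference and DMSO vehicle (under 1.0%) as negative control. Viability read by resazurin fluorescence (ex 544, em 590 nm) relative to untreated cells. Three independent experiments, six parallel measurements each.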

[12] = system: CCRF-CEM; assay: Growth inhibition of human CCRF-CEM cells by resazurin assay; type: functional, cell-based; how it was run: as §3
[13] = system: Plasmodium falciparum; assay: Antiprotozoal activity against erythrocytic stage of chloroquine and pyrimethamine resistant Plasmodium falciparum K1 after 48 hrs by [3H]- hypoxanthine incorporation assay; type: functional
[14] = Selectivity index, ratio of IC50 for rat L6 cells to IC50 for erythrocytic stage of chloroquine and pyrimethamine resistant Plasmodium falciparum K1; type: toxicity; settings: read-out: Ratio IC50
How it was run: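 Selectivity index: IC50 toward rat skeletal myoblast L6 cells (in vitro cytotoxicity, previously published method) divided by IC50 against P. falciparum K1; each IC50 is the mean of two independent assays.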

| Structure (SMILES) | IC50 [1] | EC50 ([2]; Homo sapiens, INA-6, 72 h) | selectivity ratio [3] | IC50 [4] | IC50 [5] | IC50 [6] | IC50 [7] | other results |
| --- | --- | --- | --- | --- | --- | --- | --- | --- |
| COc1cc2c(c(OC)c1-c1c(C)cc(OC)c3c(OC)cccc13)[C@@H](C)N[C@@H](C)C2 | 25.4 µM | 4.8 µM | 41 | 30 µM | 0.726 µM | 0.313 µM | 12.4 µM | – |
| COc1cccc2c(-c3ccc(O)c4c3C[C@@H](C)N[C@H]4C)c(C)cc(OC)c12 | 228 µM | – | 61.7 | 43.3 µM | 0.702 µM | 4.83 µM | 44.5 µM | – |
| COc1ccc(-c2ccc3c(c2O)[C@@H](C)N[C@H](C)C3)c2cc(C)cc(OC)c12 | > 265 µM | 2.6 µM | 17.6 | 4.02 µM | 0.228 µM | 8.08 µM | 26.3 µM | IC50 [8]: 5.31 µM; Ratio IC50 [9]: 2.9; EC50 [10]: 19 µM; inhibition of growth at 10 µM [11]: < 50%; IC50 [12]: 1.86 µM |
| COc1cc(C)c(-c2ccc3c(c2O)[C@@H](C)N[C@H](C)C3)c2cccc(O)c12 | – | 1.5 µM | – | – | – | – | – | – |
| COc1cc2c(c(O)c1-c1c(C)cc(OC)c3c(OC)cccc13)C(C)=N[C@H](C)C2 | 146 µM | – | 5.4 | 34.9 µM | 6.51 µM | 22.7 µM | 104 µM | – |
| COc1ccc(-c2ccc(O)c3c2C[C@@H](C)N[C@H]3C)c2cc(C)cc(OC)c12 | 107 µM | 21 µM | 161 | 14.5 µM | 0.09 µM | 0.585 µM | 14.6 µM | IC50 [13]: 0.045 µM; selectivity ratio [14]: 323; EC50 [10]: 16 µM |
| COc1ccc(-c2ccc3c(c2O)[C@@H](C)N(C)[C@H](C)C3)c2cc(C)cc(OC)c12 | 136 µM | 32 µM | 586 | 62.8 µM | 0.107 µM | 13.7 µM | 55 µM | – |
| N[C@@H](Cc1ccc(N(CCCl)CCCl)cc1)C(=O)O | – | 2 µM | – | – | – | – | – | – |
| COc1cccc2c(-c3ccc4c(c3O)[C@@H](C)N[C@H](C)C4)c(C)cc(O)c12 (stereo in doubt; M-11) | – | – | – | – | – | – | – | EC50 ([2]; ina-6): 16 µM; EC50 [10]: 50 µM |
| COc1cccc2c(-c3ccc4c(c3O)[C@@H](C)N[C@H](C)C4)c(C)cc(O)c12 (stereo in doubt; P-11) | – | – | – | – | – | – | – | EC50 ([2]; ina-6): 2.7 µM |
| O=C(Cn1ccnc1[N+](=O)[O-])NCc1ccccc1 [BENZNIDAZOLE] | – | – | – | – | – | – | 2.32 µM | – |
| COc1cccc2c(-c3ccc4c(c3O)[C@@H](C)N[C@H](C)C4)c(C)cc(OC)c12 [DIONCOPHYLLINE A] | – | 0.22 µM | – | – | – | – | – | IC50 [8]: 0.52 µM; Ratio IC50 [9]: 2.1; inhibition of growth at 10 µM [11]: < 50%; IC50 [12]: 0.243 µM |
| COc1cc(C)c(-c2ccc(O)c3c2C[C@@H](C)N[C@@H]3C)c2cccc(O)c12 [DIONCOPHYLLINE C] | – | 7.5 µM | – | – | – | – | – | EC50 [10]: 9 µM |
| COc1cccc2c1C(=O)c1c(O)c3c(c(O)c1C2=O)C[C@@](O)(C(=O)CO)C[C@@H]3O[C@H]1C[C@H](N)[C@H](O)[C@H](C)O1 [DOXORUBICIN] | – | – | – | – | – | – | – | IC50 [8]: 30.1 µM; Ratio IC50 [9]: 1769; IC50 [12]: 0.017 µM |
| COc1cccc2c(-c3ccc4c(c3O)[C@@H](C)N(C(C)=O)[C@H](C)C4)c(C)cc(OC)c12 [N-ACETYLDIONCOPHYLLINE A] | – | 0.8 µM | – | – | – | – | – | – |
